The term IC50 denotes the concentration that inhibits the measured activity by half.

In experiment [1] the test system is HCT-15. Put plainly: Antiproliferative activity against human HCT15 cells at 1 uM after 72 hrs by fluorescence method. The format is functional. The note with it: HCT-15, 72 h, read-out: GI. The procedure, abridged: (§1)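 Panel of HCT116, MCF7 and HL60 cancer cells, each paired with a resistant counterpart (HCT15, MCF7R, HL60R). Growth inhibition was recorded as a percentage at 10 and 1 μM of test compound.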

Experiment [2] deals with HCT-116. As to the kind of experiment: Antiproliferative activity against human HCT116 cells at 1 uM after 72 hrs by fluorescence method. Particulars: HCT-116, 72 h, read-out: GI. It is filed as functional. The procedure, abridged: as §1
In experiment [3] the test system is HCT-15. As to the kind of experiment: Antiproliferative activity against human HCT15 cells at 10 uM after 72 hrs by fluorescence method. It is filed as functional. Particulars: HCT-15, 72 h, read-out: GI. Put shortly:
as §1

The subject of experiment [4] is KB. As to the kind of experiment: Antiproliferative activity against human KB cells after 72 hrs by fluorescence method. The format is functional, cell-based. Put shortly:
(§2)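 KB cells. Growth inhibition was recorded as a percentage at fixed 10 and 1 μM concentrations, with IC50 determined separately for selected compounds.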

Experiment [5] deals with HCT-116. As to the kind of experiment: Antiproliferative activity against human HCT116 cells at 10 uM after 72 hrs by fluorescence method. Particulars: HCT-116, 72 h, read-out: GI. It is filed as functional. Put shortly: as §1
Experiment [6] is described as follows: Antiproliferative activity against human MCF7/R cells at 10 uM after 72 hrs by fluorescence method. The format is functional. Particulars: MCF7R, read-out: GI. Put shortly: as §1
Experiment [7] concerns MCF7. As to the kind of experiment: Antiproliferative activity against human MCF7 cells at 10 uM after 72 hrs by fluorescence method. It is filed as functional. Particulars: MCF7, 72 h, read-out: GI. The procedure, abridged: as §1
Experiment [8] is described as follows: Antiproliferative activity against human HL60R cells at 10 uM after 72 hrs by fluorescence method. The format is functional. The note with it: read-out: GI. Put shortly:
as §1

The nature of experiment [9]: Antiproliferative activity against human MCF7/R cells at 1 uM after 72 hrs by fluorescence method. It is filed as functional. The note with it: MCF7R, read-out: GI. Put shortly: as §1
Experiment [10] deals with HL-60. Put plainly: Antiproliferative activity against human HL60 cells at 10 uM after 72 hrs by fluorescence method. Particulars: HL-60, 72 h, read-out: GI. It is filed as functional. The procedure, abridged:
as §1

Experiment [11] has as its system KB. As to the kind of experiment: Antiproliferative activity against human KB cells at 1 uM after 72 hrs by fluorescence method. Particulars: read-out: GI. The format is functional. The procedure, abridged:
as §2

Experiment [12] deals with HL-60. As to the kind of experiment: Antiproliferative activity against human HL60 cells at 1 uM after 72 hrs by fluorescence method. The note with it: HL-60, 72 h, read-out: GI. The format is functional. The procedure, abridged: as §1
Experiment [13] in a line: Inhibition of tubulin polymerization.
The nature of experiment [14]: Antiproliferative activity against human HL60R cells at 1 uM after 72 hrs by fluorescence method. It is filed as functional. Particulars: read-out: GI. Put shortly:
as §1

The test system of experiment [15] is KB. Put plainly: Antiproliferative activity against human KB cells at 10 uM after 72 hrs by fluorescence method. The format is functional. Particulars: read-out: GI. The procedure, abridged: as §2
The subject of experiment [16] is MCF7. As to the kind of experiment: Antiproliferative activity against human MCF7 cells at 1 uM after 72 hrs by fluorescence method. Particulars: MCF7, 72 h, read-out: GI. The format is functional. The procedure, abridged:
as §1

Take `O=C1NC2CCc3cccc(c32)-c2c1[nH]c1ccccc21` (centres undefined): the inhibition of growth at 1 µM with HCT-15 [1] amounted to 75%; in the experiment with HCT-116 [2], 64%; in experiment [9], 67%; with KB [11], 63%; in the experiment with HL-60 [12], 83%; in experiment [14], 70%. Moreover, the inhibition of growth at 1 µM with MCF7 [16] was 46%. The inhibition of growth at 10 µM in the experiment with HCT-15 [3] is 87%; with HCT-116 [5], 80%; in experiment [6], 72%; in the experiment on MCF7 [7] it was 39%; in experiment [8], 81%; with HL-60 [10] it was 90%. In addition, the inhibition of growth at 10 µM with KB [15] came to 81%. Further, the IC50 stood at 0.9 µM in the experiment with KB [4] and 5.3 µM in [13].
As for `CC[C@H]1c2ccccc2-c2c([nH]c3ccccc23)C(=O)N1C`, the inhibition of growth at 1 µM in the experiment on HCT-15 [1] stood at 92%; in the experiment with HCT-116 [2], 91%; in experiment [9], 75%; in the experiment with KB [11] it was 100%; in the experiment on HL-60 [12], 85%; in experiment [14] it was 70%. Besides, the inhibition of growth at 1 µM in the experiment with MCF7 [16] is 85%. Further, the inhibition of growth at 10 µM was found to be 100% with HCT-15 [3]; 100% in the experiment on HCT-116 [5]; 92% in experiment [6]; 96% in the experiment with MCF7 [7]; 89% in experiment [8]; 100% in the experiment with HL-60 [10]. For the same compound, the inhibition of growth at 10 µM with KB [15] came out at 100%. For the same compound, the values for the IC50 (in the experiment with KB [4]; in experiment [13]) were 0.002 µM and 4.1 µM, respectively.
Consider `CC[C@@H]1NC(=O)c2[nH]c3ccccc3c2-c2ccccc21`, for which the inhibition of growth at 1 µM in the experiment on HCT-15 [1] came out at 94%; in the experiment on HCT-116 [2], 85%; in experiment [9], 84%; in the experiment with KB [11], 100%; in the experiment on HL-60 [12], 90%; in [14], 78%. In addition, the inhibition of growth at 1 µM with MCF7 [16] amounted to 82%. Besides, the inhibition of growth at 10 µM was 100% in the experiment on HCT-15 [3]; 100% with HCT-116 [5]; 96% in experiment [6]; 92% with MCF7 [7]; 95% in [8]; 100% with HL-60 [10]. Further, the inhibition of growth at 10 µM in the experiment on KB [15] worked out at 100%. The IC50 turned out to be 0.035 µM in the experiment on KB [4] and 1.8 µM in [13].
`O=C1c2[nH]c3ccccc3c2-c2ccccc2C2CCCN12` (centres undefined): the inhibition of growth at 1 µM in the experiment on HCT-15 [1] came to 78%; in the experiment on HCT-116 [2], 64%; in experiment [9], 56%; in the experiment on KB [11], 27%; with HL-60 [12] it was 49%; in [14], 49%. Besides, the inhibition of growth at 1 µM with MCF7 [16] was 28%. Besides, the inhibition of growth at 10 µM is 84% in the experiment with HCT-15 [3]; 81% in the experiment on HCT-116 [5]; 75% in experiment [6]; 55% in the experiment with MCF7 [7]; 80% in experiment [8]; 84% with HL-60 [10]. The inhibition of growth at 10 µM in the experiment with KB [15] is 100%. The IC50 in the experiment on KB [4] was 5 µM; in experiment [13], 4.2 µM.

The record behind these values is ChEMBL document CHEMBL2010708, “Rigid Analogues of Antimitotic Indolobenzazepinones: New Insights into Tubulin Binding via Molecular Modeling” (ACS Med Chem Lett, 2011).
